Reference: paper PMC3085959 (Journal of medicinal chemistry, 2011)
“Also recorded” adds a separate entry of the source.

Columns and labels:
[1] = test system: rats; assay: Rat forced swim test; type: in vivo; conditions: 10 mg/kg i.p., sub-chronic, 1 h before test, compared to vehicle
Method in brief: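 Male Sprague-Dawley rats (200–225 g), naive, used once, tested in cylinders of 24–25 °C water, 22 cm deep. A 15 min pretest was followed 24 h later by a 5 min test. Dosing was i.p. in 10% β-hydroxypropyl cyclodextrin (2 mL/kg), 15 min after pretest and 1 h before test. Imipramine 15 mg/kg was the reference. Blinded video immobility scoring, one-way ANOVA.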

[2] = test system: cloned human dopamine receptor subtypes, serotonin receptor subtypes, alpha-adrenergic receptors, and opioid receptors; assay: CNS receptor screening, NIMH PDSP primary binding assays; conditions: 10 μM
[3] = molecular target: dopamine transporter (DAT) (Rattus norvegicus, UniProt P23977); assay: Inhibition of [3H]dopamine uptake by DAT in rat striatum; type: biochemical
[4] = molecular target: serotonin transporter (SERT) (Rattus norvegicus, UniProt P31652); assay: Inhibition of [3H]serotonin uptake by SERT in rat cerebral cortex; type: biochemical
Sequence of serotonin transporter (SERT) (P31652 whole entry): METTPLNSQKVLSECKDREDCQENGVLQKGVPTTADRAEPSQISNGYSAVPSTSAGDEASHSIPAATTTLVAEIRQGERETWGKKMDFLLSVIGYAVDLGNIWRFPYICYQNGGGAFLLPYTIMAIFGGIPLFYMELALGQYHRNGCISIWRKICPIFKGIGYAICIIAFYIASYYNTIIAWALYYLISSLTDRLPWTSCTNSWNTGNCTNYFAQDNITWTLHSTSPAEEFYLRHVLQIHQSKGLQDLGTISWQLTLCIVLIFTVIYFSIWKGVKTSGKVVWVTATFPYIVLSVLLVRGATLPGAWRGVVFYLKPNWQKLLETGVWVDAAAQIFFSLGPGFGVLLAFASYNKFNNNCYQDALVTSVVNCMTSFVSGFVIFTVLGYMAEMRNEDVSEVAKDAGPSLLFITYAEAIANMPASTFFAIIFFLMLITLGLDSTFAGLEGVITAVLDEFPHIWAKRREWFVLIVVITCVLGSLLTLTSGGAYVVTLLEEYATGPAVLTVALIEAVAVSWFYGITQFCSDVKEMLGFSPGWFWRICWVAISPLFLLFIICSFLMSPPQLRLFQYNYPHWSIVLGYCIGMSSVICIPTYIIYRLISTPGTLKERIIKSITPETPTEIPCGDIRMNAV

Sequence of dopamine transporter (DAT) (P23977 whole entry): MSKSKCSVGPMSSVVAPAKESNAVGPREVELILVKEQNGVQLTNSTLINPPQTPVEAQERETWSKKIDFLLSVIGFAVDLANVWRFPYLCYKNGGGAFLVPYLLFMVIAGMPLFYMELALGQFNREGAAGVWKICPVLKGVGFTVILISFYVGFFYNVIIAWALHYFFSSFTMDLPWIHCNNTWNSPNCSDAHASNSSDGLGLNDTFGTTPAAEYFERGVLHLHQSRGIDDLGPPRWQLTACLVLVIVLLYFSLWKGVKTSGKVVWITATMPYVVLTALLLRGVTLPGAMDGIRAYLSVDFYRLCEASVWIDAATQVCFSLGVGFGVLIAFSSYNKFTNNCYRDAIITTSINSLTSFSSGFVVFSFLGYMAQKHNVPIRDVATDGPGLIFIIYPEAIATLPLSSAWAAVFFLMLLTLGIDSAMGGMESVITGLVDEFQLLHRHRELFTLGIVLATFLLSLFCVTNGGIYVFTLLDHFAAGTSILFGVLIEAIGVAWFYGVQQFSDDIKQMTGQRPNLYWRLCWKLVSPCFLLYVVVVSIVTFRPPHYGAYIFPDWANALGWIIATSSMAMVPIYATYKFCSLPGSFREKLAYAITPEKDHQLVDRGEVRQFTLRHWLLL

| Inhibition in CNS receptor screening, majority of the receptor target sites [2] | Inhibition in CNS receptor screening, a few other target sites ([2]; only marginally so in some cases) | Ki [3] | Ki [4] | Compound | Effect on duration of immobility in the forced swimming test [1] |
| --- | --- | --- | --- | --- | --- |
| less than 50% | greater than 50% | – | – | Oc1cccc(CN[C@H]2CC[C@@H](C(c3ccccc3)c3ccccc3)OC2)c1 [Compound 10f, 3-((((3S,6S)-6-benzhydryltetrahydro-2H-pyran-3-yl)amino)methyl)phenol] | significant reduction of immobility; also recorded: high efficacy in reducing immobility; also recorded: more efficacious than imipramine |
| – | – | 15.9 nM | 12.9 nM | c1ccc(C(c2ccccc2)[C@@H]2CC[C@H](NCc3cccs3)CO2)cc1 [Compound 10g, (3S,6S)-6-benzhydryl-N-(thiophen-2-ylmethyl)tetrahydro-2H-pyran-3-amine] | – |
